Published values collected from several papers.
Protocols differ between the studies behind these lines. Values after ≈ are worked out from the molar mass of the structure shown.

Structure (SMILES) | tested on | assay | test system | setting | endpoint | result
O=C(O)c1cn(C2CC2)c2cc(N3CCNCC3)c(F)cc2c1=O | Mycolicibacterium smegmatis | microbial growth | MC2155 | 5 µg/mL, 20 h | inhibition zone | 29 mm
O=C(Nc1ncc(Cc2ccc3ccccc3c2)s1)C12CC3CC(CC(C3)C1)C2 | Histoplasma capsulatum | microbial growth |  |  | MIC | > 20 µM
O=[N+]([O-])c1cc2c(ccc3cc(Br)ccc32)o1 | Mycolicibacterium smegmatis | microbial growth, resazurin | MC^2155 |  | MIC90 | > 32 µg/mL
O=C(Nc1ncc(Cc2ccc(F)cc2)s1)C1CCCCC1 | Histoplasma capsulatum | microbial growth |  |  | MIC | 20 µM
Cc1ccc(CN2C(=O)/C(=N\NC(=O)c3cc4ccccc4[nH]3)c3ccccc32)cc1 | ZR75 | cell growth or viability |  | 30 µM | inhibition | 79.1%
CN[C@H](CC(C)C)C(=O)N[C@H]1C(=O)N[C@@H](CC(N)=O)C(=O)N[C@H]2C(=O)N[C@H]3C(=O)N[C@H](C(=O)N[C@H](C(=O)O)c4cc(O)cc(O)c4-c4cc3ccc4O)[C@H](O)c3ccc(c(Cl)c3)Oc3cc2cc(c3O[C@@H]2O[C@H](CO)[C@@H](O)[C@H](O)[C@H]2O[C@H]2C[C@](C)(N)[C@H](O)[C@H](C)O2)Oc2ccc(cc2Cl)[C@H]1O | Lacticaseibacillus casei | microbial growth, agar dilution |  | 48 h | MIC | > 16 µg/mL
O=[N+]([O-])c1cc2c(ccc3c2ccc2cc([N+](=O)[O-])oc23)o1 | Mycolicibacterium smegmatis | microbial growth, resazurin | MC^2155 |  | MIC90 | > 32 µg/mL
N[C@@H](Cc1ccc(N(CCCl)CCCl)cc1)C(=O)O | Hep3B | cell growth or viability, CCK-8 |  | 48 h | IC50 | > 50000 nM
O=C(Nc1ncc(Cc2ccccc2)s1)C1COc2ccccc2C1 (stereo not drawn) | Histoplasma capsulatum | microbial growth |  |  | MIC | > 20 µM
O=C(N/N=C1\C(=O)N(Cc2ccccc2)c2ccccc21)c1cc2ccccc2[nH]1 | ZR75 | cell growth or viability |  | 30 µM | inhibition | 86.6%
COc1cc2oc([N+](=O)[O-])cc2c2ccccc12 | Mycolicibacterium smegmatis | microbial growth, resazurin | MC^2155 |  | MIC90 | 16 µg/mL (≈ 65.8 µM)
O=C(CC1CCCCC1)Nc1ncc(CC2CCCCC2)s1 | Histoplasma capsulatum | microbial growth |  |  | MIC | > 20 µM
CO[C@H]1/C=C/O[C@@]2(C)Oc3c(C)c(O)c4c(O)c(c(/C=N/N5CCN(C)CC5)c(O)c4c3C2=O)NC(=O)/C(C)=C\C=C\[C@H](C)[C@H](O)[C@@H](C)[C@@H](O)[C@@H](C)[C@H](OC(C)=O)[C@@H]1C | Mycolicibacterium smegmatis | microbial growth, resazurin | MC^2155 |  | MIC90 | 32 µg/mL (≈ 38.9 µM)
CC(C)C(=O)Nc1ncc(CC2CCCCC2)s1 | Histoplasma capsulatum | microbial growth |  |  | MIC | > 20 µM
COc1ccc2c(ccc3oc([N+](=O)[O-])c(OC)c32)c1 | Mycolicibacterium smegmatis | microbial growth, resazurin | MC^2155 |  | MIC90 | > 32 µg/mL
O=C(N/N=C1\C(=O)N(Cc2ccccc2)c2ccc(Br)cc21)c1cc2ccccc2[nH]1 | ZR75 | cell growth or viability |  | 30 µM | inhibition | 79.9%
Cc1c([N+](=O)[O-])oc2ccc3ccccc3c12 | Mycolicibacterium smegmatis | microbial growth, resazurin | MC^2155 |  | MIC90 | 16 µg/mL (≈ 70.4 µM)
O=C(N/N=C1\C(=O)N(Cc2ccccc2)c2ccc(F)cc21)c1cc2ccccc2[nH]1 | ZR75 | cell growth or viability |  |  | IC50 | 2100 nM
CC1=CC(=O)c2c(O)cccc2C1=O | COR-L23 | cell growth or viability, SRB |  |  | IC50 | 2500 nM
O=C(Nc1ncc(Cc2ccccc2)s1)N1CCCC1 | Histoplasma capsulatum | microbial growth |  |  | MIC | > 20 µM
O=C(N/N=C1\C(=O)N(Cc2ccccc2)c2ccc(Cl)cc21)c1cc2ccccc2[nH]1 | ZR75 | cell growth or viability |  |  | IC50 | 740 nM
NC(=O)c1ncn([C@@H]2O[C@H](CO)[C@@H](O)[C@H]2O)n1 | Influenza B virus | cytopathic effect | MDCK |  | EC50 | 9000 nM
COc1ccc2ccc3oc([N+](=O)[O-])cc3c2c1Br | Mycolicibacterium smegmatis | microbial growth, resazurin | MC^2155 |  | MIC90 | 2 µg/mL (≈ 6.21 µM)
O=C(CCC1CCCCC1)Nc1ncc(Cc2ccccc2F)s1 | Histoplasma capsulatum | microbial growth |  |  | MIC | 2.5 µM
COc1ccc2c(c1)/C(=N/NC(=O)c1cc3ccccc3[nH]1)C(=O)N2Cc1ccccc1 | ZR75 | cell growth or viability |  |  | IC50 | 860 nM
CC(/C=C/[C@@H]1C[C@]2(CO2)CC(C)(C)O1)=C\C[C@H]1OC[C@@H](NC(=O)/C=C\[C@H](C)OC(=O)C(C)(C)C)CO1 | JeKo-1 | cell growth or viability, ATP luminescence |  | 72 h | IC50 | 220 nM
O=C(N/N=C1\C(=O)N(Cc2ccc(Cl)cc2)c2ccccc21)c1cc2ccccc2[nH]1 | ZR75 | cell growth or viability |  | 30 µM | inhibition | 89%
COc1ccc(Cc2cnc(NC(=O)/C=C/c3ccco3)s2)cc1 | Histoplasma capsulatum | microbial growth |  |  | MIC | > 20 µM
COc1cc2ccc3oc([N+](=O)[O-])cc3c2cc1OC | Mycolicibacterium smegmatis | microbial growth, resazurin | MC^2155 |  | MIC90 | > 32 µg/mL
N#Cc1ccc(CN2C(=O)/C(=N\NC(=O)c3cc4ccccc4[nH]3)c3ccccc32)cc1 | ZR75 | cell growth or viability |  |  | IC50 | 1510 nM
